One compound from ChEMBL document CHEMBL1765064, “Discovery of potent and selective inhibitors of ataxia telangiectasia mutated and Rad3 related (ATR) protein kinase as potential anticancer agents” (J Med Chem, 2011) can be followed below.

In data set [1] the target is DNA-dependent protein kinase catalytic subunit (Homo sapiens, UniProt P78527). Kind of data set: Inhibition of DNAPK after 2 hrs by radiometric phosphate incorporation assay.
Data set [2] is described as follows: Permeability from apical to basolateral side of human Caco2 cells. It counts as ADME, cell-based. The following applies: Caco-2, read-out: permeability. (In general: Passage across Caco-2 layers is used to estimate intestinal permeability.)
The target of data set [3] is Serine-protein kinase ATM (Homo sapiens, UniProt Q13315). In words: Inhibition of full length recombinant ATM after 24 hrs by radiometric phosphate incorporation assay.
The subject of data set [4] is HFL1. Kind of data set: Cytotoxicity against human HFL1 cells at up to 20 uM after 96 hrs by MTS assay. It is filed as cell-based. The following applies: hfl1, 96 h. A digest of the protocol: (§1)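 Exponentially growing cells were plated and left to adhere overnight. Compounds were added at the indicated concentrations for 96 h. MTS reagent was then added, and absorbance at 490 nm was read 1 h later as a measure of cell density.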
(In general: Tetrazolium assays rely on reduction of a dye to a coloured formazan, in cell work by metabolically active cells.)

Data set [5] has as its system HFL1. Kind of data set: Potentiation of cisplatin-induced cytotoxicity against human HFL1 cells at 0.62 uM after 96 hrs by MTS assay. It counts as cell-based. The following applies: hfl1, 96 h. A digest of the protocol: (§2)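 Exponentially growing cells (ATCC lines, kept per supplier) plated and left to adhere overnight, then given inhibitor at 0.62 μM combined with cisplatin at the indicated concentrations for 96 h. Cell density read by MTS reagent, absorbance at 490 nm 1 h after addition. Fold change in cisplatin potency taken as potentiation. Synergy judged by MacSynergy analysis.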

The subject of data set [6] is HCT-116. In words: Potentiation of cisplatin-induced cytotoxicity against human HCT116 cells at 0.62 uM after 96 hrs by MTS assay. It counts as functional. A digest of the protocol: as §2
The subject of data set [7] is HCT-116. Kind of data set: Cytotoxicity against human HCT116 cells after 96 hrs by MTS assay. It is filed as functional, cell-based. To be noted: HCT-116, 96 h. The essentials: as §1
A short description of data set [8]: Permeability from basolateral to apical side of human Caco2 cells. The following applies: Caco-2, read-out: permeability. It is filed as ADME, cell-based.
The target in data set [9] is T1, Serine/threonine-protein kinase ATR (Homo sapiens, UniProt Q13535). Kind of data set: Inhibition of ATR in human HT-29 cells assessed as hydroxyurea-induced phosphorylation of H2AX by immunofluorescence microscopy. It counts as cell-based.
Data set [10] addresses T1, Serine/threonine-protein kinase ATR. In words: Competitive inhibition of full length recombinant ATR Morrison equation analysis. The essentials:
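Mean IC50s were plotted against ATP concentration and fit to the tight-binding competitive-inhibition equation IC50 = Ki(1 + [ATP]/Km) + [E]/2 to obtain Ki.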

Data set [11] has the same target. Kind of data set: Inhibition of full length recombinant ATR after 24 hrs by radiometric phosphate incorporation assay. A digest of the protocol: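 Radiometric [γ-33P]ATP incorporation into target peptide. Full-length ATR and ATM were made in-house; DNA-PK was purchased. Kinase, buffer and peptide were premixed, then compound was added in DMSO (7% final DMSO). Reactions started with ATP at 25 °C and were stopped with phosphoric acid (100 mM final) plus ATP (0.66 μM final). Peptide was captured on phosphocellulose, washed, and scintillation-counted.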

Usually IC50 stands for the concentration that inhibits the measured activity by half. As a reminder, the Ki is a dissociation constant, usually derived from enzyme kinetics or from competition with a known ligand.

T1 sequence (Q13535 whole entry): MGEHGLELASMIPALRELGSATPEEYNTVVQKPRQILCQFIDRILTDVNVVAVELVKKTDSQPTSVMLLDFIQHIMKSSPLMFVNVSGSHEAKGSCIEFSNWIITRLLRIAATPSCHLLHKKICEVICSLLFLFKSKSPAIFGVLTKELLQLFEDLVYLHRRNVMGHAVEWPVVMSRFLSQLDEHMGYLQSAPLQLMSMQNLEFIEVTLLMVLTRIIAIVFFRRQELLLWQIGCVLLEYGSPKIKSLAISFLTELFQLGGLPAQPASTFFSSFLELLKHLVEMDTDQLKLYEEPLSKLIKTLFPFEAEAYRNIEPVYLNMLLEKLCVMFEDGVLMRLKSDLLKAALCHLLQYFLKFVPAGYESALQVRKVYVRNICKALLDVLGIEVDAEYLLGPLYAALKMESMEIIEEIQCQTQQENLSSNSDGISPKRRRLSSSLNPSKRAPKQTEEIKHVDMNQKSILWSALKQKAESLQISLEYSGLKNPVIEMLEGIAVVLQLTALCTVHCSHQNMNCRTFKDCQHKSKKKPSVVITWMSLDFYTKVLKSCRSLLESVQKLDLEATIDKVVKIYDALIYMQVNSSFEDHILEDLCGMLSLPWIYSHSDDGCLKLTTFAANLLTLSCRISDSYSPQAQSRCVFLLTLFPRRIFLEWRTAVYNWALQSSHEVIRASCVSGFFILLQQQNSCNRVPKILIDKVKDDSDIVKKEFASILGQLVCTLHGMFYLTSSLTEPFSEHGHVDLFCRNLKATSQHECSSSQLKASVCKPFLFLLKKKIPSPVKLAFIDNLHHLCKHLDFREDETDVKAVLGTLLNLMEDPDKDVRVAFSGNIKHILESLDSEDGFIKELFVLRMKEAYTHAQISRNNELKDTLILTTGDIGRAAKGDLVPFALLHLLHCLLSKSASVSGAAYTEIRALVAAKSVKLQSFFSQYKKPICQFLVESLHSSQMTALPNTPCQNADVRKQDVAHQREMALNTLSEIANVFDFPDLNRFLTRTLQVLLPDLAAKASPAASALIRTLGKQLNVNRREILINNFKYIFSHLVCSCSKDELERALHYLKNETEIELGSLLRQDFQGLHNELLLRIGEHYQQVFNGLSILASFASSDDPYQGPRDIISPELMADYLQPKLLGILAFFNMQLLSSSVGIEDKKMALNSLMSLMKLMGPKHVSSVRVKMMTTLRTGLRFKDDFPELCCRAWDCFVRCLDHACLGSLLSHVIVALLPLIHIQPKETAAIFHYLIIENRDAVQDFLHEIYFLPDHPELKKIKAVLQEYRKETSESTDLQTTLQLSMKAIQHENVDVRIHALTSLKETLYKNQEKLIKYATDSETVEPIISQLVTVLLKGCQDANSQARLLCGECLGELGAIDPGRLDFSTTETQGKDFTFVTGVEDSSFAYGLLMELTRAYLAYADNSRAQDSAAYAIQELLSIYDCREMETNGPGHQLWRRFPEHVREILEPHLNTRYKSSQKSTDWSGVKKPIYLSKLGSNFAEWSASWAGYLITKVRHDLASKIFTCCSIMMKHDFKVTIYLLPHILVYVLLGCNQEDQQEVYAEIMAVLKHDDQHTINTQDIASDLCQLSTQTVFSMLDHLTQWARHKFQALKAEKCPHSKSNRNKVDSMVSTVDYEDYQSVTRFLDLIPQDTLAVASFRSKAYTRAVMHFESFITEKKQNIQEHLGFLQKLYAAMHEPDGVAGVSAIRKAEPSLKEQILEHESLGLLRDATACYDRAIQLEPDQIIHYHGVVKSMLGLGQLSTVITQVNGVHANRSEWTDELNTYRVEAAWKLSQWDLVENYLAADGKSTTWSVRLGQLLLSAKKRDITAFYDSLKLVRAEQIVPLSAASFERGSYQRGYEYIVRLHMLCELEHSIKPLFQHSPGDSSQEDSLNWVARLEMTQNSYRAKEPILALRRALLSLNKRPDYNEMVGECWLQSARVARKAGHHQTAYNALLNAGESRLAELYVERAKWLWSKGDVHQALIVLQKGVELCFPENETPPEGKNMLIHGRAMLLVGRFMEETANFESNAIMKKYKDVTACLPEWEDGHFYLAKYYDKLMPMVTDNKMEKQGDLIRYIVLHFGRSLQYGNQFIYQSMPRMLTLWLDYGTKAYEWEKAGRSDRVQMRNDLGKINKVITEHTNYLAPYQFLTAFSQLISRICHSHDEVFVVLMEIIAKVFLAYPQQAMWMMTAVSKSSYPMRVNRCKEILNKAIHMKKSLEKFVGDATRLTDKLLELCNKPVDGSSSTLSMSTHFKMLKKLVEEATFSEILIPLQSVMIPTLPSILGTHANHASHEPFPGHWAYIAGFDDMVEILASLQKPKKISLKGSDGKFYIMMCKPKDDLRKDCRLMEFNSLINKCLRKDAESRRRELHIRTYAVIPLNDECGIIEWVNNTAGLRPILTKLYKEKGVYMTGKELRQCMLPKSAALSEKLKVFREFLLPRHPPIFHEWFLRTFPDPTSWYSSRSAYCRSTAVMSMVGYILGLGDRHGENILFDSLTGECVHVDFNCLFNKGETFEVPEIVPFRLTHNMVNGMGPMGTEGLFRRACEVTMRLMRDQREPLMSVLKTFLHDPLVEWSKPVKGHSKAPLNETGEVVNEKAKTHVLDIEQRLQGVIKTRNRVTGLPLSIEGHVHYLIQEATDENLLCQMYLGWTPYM

`CC(CN(C)C)S(=O)(=O)c1ccc(-c2cnc(N)c(C(=O)Nc3ccccc3)n2)cc1` (stereo unspecified): the IC50 is more than 8 µM in [1]; more than 8 µM in data set [3]; 1100 nM with HCT-116 [7]; 420 nM in data set [9]; 12 nM in data set [11]. The Papp A→B in data set [2] amounted to 17 ×10⁻⁶ cm/s. The Activity entry with HFL1 [4] is “Non-toxic”. Also, the “fold change (FC)” value was determined as 1.1 with HFL1 [5] and 7 in the data set on HCT-116 [6]. In addition, in data set [8], the Papp B→A came out at 23 ×10⁻⁶ cm/s. Also, in data set [10], the Ki was 6 nM.
